Laboratory results from ChEMBL document CHEMBL4038327, “Inhibitory Kappa B Kinase α (IKKα) Inhibitors That Recapitulate Their Selectivity in Cells against Isoform-Related Biomarkers” (J Med Chem, 2017).

How the values were obtained:
[1] = target: T1, Inhibitor of nuclear factor kappa-B kinase subunit beta (Homo sapiens, UniProt O14920); experiment: Inhibition of recombinant full length human IKKbeta expressed in baculovirus infected sf9 insect cells using biotinylated IkBalpha as substrate after 60 mins by DELFIA
T1 sequence (O14920 whole entry): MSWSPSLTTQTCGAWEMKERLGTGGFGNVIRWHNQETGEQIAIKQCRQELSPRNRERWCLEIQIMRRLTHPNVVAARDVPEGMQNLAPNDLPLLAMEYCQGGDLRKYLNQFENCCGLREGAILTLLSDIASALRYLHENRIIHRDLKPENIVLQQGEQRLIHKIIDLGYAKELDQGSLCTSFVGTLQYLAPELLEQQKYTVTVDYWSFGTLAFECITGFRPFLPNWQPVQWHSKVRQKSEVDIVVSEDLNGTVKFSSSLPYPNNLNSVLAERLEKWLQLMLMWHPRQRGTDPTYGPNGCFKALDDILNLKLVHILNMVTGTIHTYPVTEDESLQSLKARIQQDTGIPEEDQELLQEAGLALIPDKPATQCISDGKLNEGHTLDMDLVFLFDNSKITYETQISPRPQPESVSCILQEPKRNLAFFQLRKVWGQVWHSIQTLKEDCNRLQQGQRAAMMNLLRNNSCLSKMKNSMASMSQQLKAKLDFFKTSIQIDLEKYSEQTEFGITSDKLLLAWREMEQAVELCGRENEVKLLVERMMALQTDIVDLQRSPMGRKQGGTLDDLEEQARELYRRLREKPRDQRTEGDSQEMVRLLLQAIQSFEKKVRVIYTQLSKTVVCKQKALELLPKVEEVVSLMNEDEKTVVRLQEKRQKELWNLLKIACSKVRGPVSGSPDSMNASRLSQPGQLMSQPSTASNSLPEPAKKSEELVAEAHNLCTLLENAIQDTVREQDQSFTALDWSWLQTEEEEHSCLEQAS
Outline: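 Recombinant IKKβ (37 nM) was incubated with biotinylated IκB-α (Ser32) peptide (0.375 μM) and 40 μM ATP in Tris-HCl pH 7.5 with MgCl2, EDTA, DTT and BSA for 60 min at 30 °C. The reaction was quenched with EDTA and captured on streptavidin. Detection used anti-phospho-IκBα (Ser32/36) mAb plus Eu-anti-mouse IgG, read by time-resolved fluorescence (340/615 nm). Apparent Ki was obtained via Cheng–Prusoff, n=3.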

[2] = target: T2, Inhibitor of nuclear factor kappa-B kinase subunit alpha (Homo sapiens, UniProt O15111); experiment: Inhibition of recombinant human N-terminal GST-tagged IKKalpha (1 to 745 residues) expressed in baculovirus expression system using biotinylated IkBalpha as substrate after 60 mins by DELFIA
T2 sequence (O15111 whole entry): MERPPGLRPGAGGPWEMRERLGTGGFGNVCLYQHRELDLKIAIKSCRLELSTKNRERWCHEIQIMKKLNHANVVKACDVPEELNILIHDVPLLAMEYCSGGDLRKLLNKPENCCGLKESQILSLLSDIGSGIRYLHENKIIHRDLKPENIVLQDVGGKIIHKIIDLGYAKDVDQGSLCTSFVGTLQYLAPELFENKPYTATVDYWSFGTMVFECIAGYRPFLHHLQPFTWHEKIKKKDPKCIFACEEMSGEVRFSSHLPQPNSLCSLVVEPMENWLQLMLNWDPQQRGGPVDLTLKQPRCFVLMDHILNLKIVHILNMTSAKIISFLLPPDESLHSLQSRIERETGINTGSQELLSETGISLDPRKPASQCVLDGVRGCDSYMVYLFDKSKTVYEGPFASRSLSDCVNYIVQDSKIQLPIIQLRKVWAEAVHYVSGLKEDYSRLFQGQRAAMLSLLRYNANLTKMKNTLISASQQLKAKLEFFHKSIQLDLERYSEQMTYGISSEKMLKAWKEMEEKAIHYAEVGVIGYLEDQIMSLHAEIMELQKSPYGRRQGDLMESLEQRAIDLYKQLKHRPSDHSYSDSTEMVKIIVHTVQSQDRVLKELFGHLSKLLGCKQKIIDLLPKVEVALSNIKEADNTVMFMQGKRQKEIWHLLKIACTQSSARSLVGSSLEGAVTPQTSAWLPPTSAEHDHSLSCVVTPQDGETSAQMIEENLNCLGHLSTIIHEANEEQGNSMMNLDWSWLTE

| SMILES | Ki [1] [µM] | Ki [2] [µM] |
| --- | --- | --- |
| N#Cc1c[nH]c2nc(N)nc(N3CCCCC3)c12 | > 30 | 5.3 |
| N#Cc1c[nH]c2nc(N)nc(NCCN3CCOCC3)c12 | > 30 | > 30 |
| Nc1nc(NC2CCCCC2)c2cc[nH]c2n1 | > 30 | > 30 |
| N#Cc1c[nH]c2nc(N)nc(N3CCC[C@H]3CO)c12 | > 30 | 3.1 |
| N#Cc1c[nH]c2nc(N)nc(N3CCOCC3)c12 | 20 | > 30 |
| N#Cc1c[nH]c2nc(N)nc(NCC3CC3)c12 | > 30 | 16 |
| Nc1nc(Cl)c2cc[nH]c2n1 | > 30 | > 30 |
| N#Cc1c[nH]c2nc(N)nc(-c3ccccc3)c12 | > 30 | 1.7 |
| N#Cc1c[nH]c2nc(N)nc(-c3ccccc3F)c12 | > 30 | 2 |
| CS(=O)(=O)c1ccc(-c2nc(N)nc3[nH]cc(C#N)c23)cc1 | 0.3 | 2.4 |
| NC(=O)c1c[nH]c2nc(N)nc(N[C@H]3CC[C@H](O)CC3)c12 | > 30 | > 30 |
| N#Cc1c[nH]c2nc(N)nc(NCc3ccccc3)c12 | > 30 | 5.3 |
| N#Cc1c[nH]c2nc(N)nc(-c3cccc(F)c3)c12 | > 30 | 7.7 |
| CNc1nc(N)nc2[nH]cc(C#N)c12 | > 30 | 13 |
| NS(=O)(=O)c1ccc(-c2ncnc3[nH]ccc23)cc1 | 2.5 | 1.5 |
| N#Cc1c[nH]c2nc(N)nc(N3CCN(CCCO)CC3)c12 | > 30 | 12.1 |
| Nc1nc(-c2ccc(S(N)(=O)=O)cc2)c2cc[nH]c2n1 | 0.61 | 2.9 |
| Nc1nc(N[C@H]2CC[C@H](O)CC2)c2cc[nH]c2n1 | > 30 | > 30 |
| N#Cc1c[nH]c2nc(N)nc(-c3ccccc3CO)c12 | > 30 | > 30 |
| N#Cc1c[nH]c2nc(N)nc(N3CC[C@@H](O)C3)c12 | > 30 | > 30 |
| N#Cc1c[nH]c2nc(N)nc(-c3ccc(O)cc3)c12 | 20 | 1.6 |
| N#Cc1c[nH]c2nc(N)nc(Nc3ccccc3)c12 | > 30 | 13 |
| Cc1ccc(NS(=O)(=O)c2ccc(-c3nc(N)nc4[nH]cc(C#N)c34)cc2)cc1 | 1.4 | 16 |
| N#Cc1c[nH]c2nc(N)nc(-c3cccc(O)c3)c12 | 3.8 | 2.4 |
| N#Cc1c[nH]c2nc(N)nc(Nc3ccc(C(=O)O)cc3)c12 | > 30 | > 30 |
| N#Cc1c[nH]c2nc(N)nc(N3CC[C@H](O)C3)c12 | > 30 | 6 |
| N#Cc1c[nH]c2nc(N)nc(N3CCC[C@@H]3CO)c12 | > 30 | 2.5 |

| SMILES | Ki [1] [µM] | Ki [2] [µM] |
| --- | --- | --- |
| CN1CCN(c2nc(N)nc3[nH]cc(C#N)c23)CC1 | > 30 | > 30 |
| N#Cc1c[nH]c2nc(N)nc(N3CCC(S(N)(=O)=O)CC3)c12 | 5.9 | 5.3 |
| N#Cc1c[nH]c2nc(N)nc(-c3ccc(F)cc3)c12 | > 30 | 10 |
| N#Cc1c[nH]c2nc(N)nc(NC3CCCCC3)c12 | > 30 | 1.8 |
| N#Cc1c[nH]c2nc(N)nc(N)c12 | > 30 | > 30 |
| N#Cc1c[nH]c2nc(N)nc(-c3ccccc3O)c12 | > 30 | 15 |
| CNS(=O)(=O)c1ccc(-c2nc(N)nc3[nH]cc(C#N)c23)cc1 | 0.4 | 1.7 |
| N#Cc1c[nH]c2ncnc(-c3ccc(S(N)(=O)=O)cc3)c12 | > 30 | 2.1 |
| N#Cc1c[nH]c2nc(N)nc(-c3cccc(C(N)=O)c3)c12 | > 30 | > 30 |
| N#Cc1c[nH]c2nc(N)nc(Nc3ccc(S(N)(=O)=O)cc3)c12 | > 30 | 10 |
| N#Cc1c[nH]c2nc(N)nc(N3CCN(CCO)CC3)c12 | > 30 | > 30 |
| N#Cc1c[nH]c2nc(N)nc(NCCO)c12 | > 30 | 1.6 |
| N#Cc1c[nH]c2nc(N)nc(-c3cccc(S(N)(=O)=O)c3)c12 | 5.9 | 5.3 |
| N#Cc1c[nH]c2nc(N)nc(-c3ccccc3C(N)=O)c12 | > 30 | > 30 |
| CS(=O)(=O)Nc1ccc(-c2nc(N)nc3[nH]cc(C#N)c23)cc1 | 0.1 | 1.4 |
| N#Cc1c[nH]c2nc(N)nc(N3CCN(c4ccccc4)CC3)c12 | > 30 | > 30 |
| Nc1nc(N2CCCCC2)c2cc[nH]c2n1 | > 30 | > 30 |
| N#Cc1c[nH]c2nc(N)nc(N(CCO)C3CCCCC3)c12 | > 30 | > 30 |
| N#Cc1c[nH]c2nc(N)nc(Cl)c12 | > 30 | 4 |
| N#Cc1c[nH]c2nc(N)nc(-c3ccccc3S(N)(=O)=O)c12 | > 30 | > 30 |
| CN(c1nc(N)nc2[nH]cc(C#N)c12)C1CCCCC1 | > 30 | > 30 |
| N#Cc1c[nH]c2nc(N)nc(N[C@H]3CC[C@H](O)CC3)c12 | > 30 | 2 |
| N#Cc1c[nH]c2nc(N)nc(-c3ccc(C(N)=O)cc3)c12 | > 30 | 16 |
| N#Cc1c[nH]c2nc(N)nc(N[C@@H]3C[C@H](O)[C@@H](O)[C@H]3O)c12 | 3.6 | 0.8 |
| N#Cc1c[nH]c2nc(N)nc(-c3cccc(CO)c3)c12 | 4 | 9.8 |
| Nc1nc(NC2CCCCC2)c2c(C(F)(F)F)c[nH]c2n1 | > 30 | > 30 |
